# Source: PubChem BioAssay
# CHT PAM: human CHT allosteric activation; AID 488977; 310,000 compounds, 0.49% hits; B-score at 10 µM; CHT-expressing cells, membrane potential dye, choline EC20; hits give high values; LV-AA mutant CHT in HEK293 cells;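 active = initial fluorescence not abnormally high and integrated response B-score, plate-corrected, over 3 SD above library mean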
# Target sequence (Q9GZV3 whole entry, looked up): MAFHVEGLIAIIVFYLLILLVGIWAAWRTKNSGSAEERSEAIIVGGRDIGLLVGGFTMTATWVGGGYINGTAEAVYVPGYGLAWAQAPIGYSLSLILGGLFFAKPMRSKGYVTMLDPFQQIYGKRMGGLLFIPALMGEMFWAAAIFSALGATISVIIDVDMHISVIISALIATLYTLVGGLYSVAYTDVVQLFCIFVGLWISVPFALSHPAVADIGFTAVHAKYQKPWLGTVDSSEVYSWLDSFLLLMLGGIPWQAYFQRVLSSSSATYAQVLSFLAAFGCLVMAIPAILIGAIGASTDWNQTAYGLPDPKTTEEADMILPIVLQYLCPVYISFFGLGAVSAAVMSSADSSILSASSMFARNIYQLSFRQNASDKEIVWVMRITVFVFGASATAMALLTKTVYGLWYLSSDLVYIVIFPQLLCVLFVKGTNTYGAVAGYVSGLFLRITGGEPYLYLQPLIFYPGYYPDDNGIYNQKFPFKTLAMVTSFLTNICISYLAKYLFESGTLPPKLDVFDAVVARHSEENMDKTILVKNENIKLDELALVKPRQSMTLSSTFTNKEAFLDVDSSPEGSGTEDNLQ
# Cl transport mod: KCC2 (human) Cl- transport modulation; KCC2 cells, thallium flux FluoZin-2 fluorescence; B-score of Tl+ flux slope (higher = more flux/activation; lower = inhibition) at 10 µM; 190,000 compounds, 2.2% hits;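 active = thallium flux slope and its plate-corrected score both differing from the plate sample mean at a set confidence after two filtering rounds, in either direction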;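 also: slope of fluorescence scaled to starting intensity during 10 to 20 s after thallium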
# Rad51 HR inh: blocks human Rad51 in homologous recombination; inhibition, % at 10 µM; AID 1385; Q06609; hRad51 DNA strand exchange, fluorescence dequenching; 200,000 compounds, 0.085% hits;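 active = inhibition above 40% at the single screening dose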;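 also: 0% = DMSO control wells and 100% = blanks with heterologous ssDNA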
#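 System: hRad51 filaments on single-stranded DNA; reagent: Fluorescein- and BHQ1-tagged 47-mer duplex; compound dosing: one concentration, 10 µM final; timing: filaments 15 min 37 °C, then compound 30 min; measured by: fluorescein emission 520 nm, excitation 485 nm; benchmarks: per-plate controls and blanks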
# CHT block: inhibits the human high affinity choline transporter; CHT-expressing cells, membrane potential dye, choline response; hits give low values; B-score at 10 µM; 310,000 compounds, 0.86% hits; AID 488975;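 active = B-score over 3 SD under the library average, and starting fluorescence ratio not unusually high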;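 also: choline stimulus applied at its EC90 after an EC20 pre-addition; B-score computed on integrated fluorescence ratio after choline addition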
# KCC2 secondary: confirmation of human KCC2 transport modulators | normalised thallium flux (F/F0 slope) at 10 µM | AID 1713 | shares compounds with Cl transport mod | HEK293-KCC2, thallium flux, FluoZin2 fluorescence; hits give high values | 3,700 compounds, 15% hits;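 active = thallium flux slope above the same plate's solvent-only control mean plus 3 SD; inconclusive = the two replicate wells disagree; inactive = no significant difference from solvent-only control wells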
# KCC2 bumet counter: thallium flux despite bumetanide block in KCC2 cells, secondary assay 3 | shares compounds with Cl transport mod | HEK293-KCC2 + bumetanide/ouabain, thallium flux FluoZin2; hits give high values | normalized thallium flux at 10 µM | 3,700 compounds, 49% hits;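 active = thallium entry rate above the same plate's blocked-transporter control wells by more than 3 SD; inconclusive = the two repeat wells disagree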;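 also: raw slope of fluorescence over initial fluorescence between 10 and 20 s after thallium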
# KCC2 sec2: KCC2 (human) modulation, second secondary assay; shares compounds with Cl transport mod; AID 1715; 3,700 compounds, 23% hits; HEK293-KCC2, thallium flux FluoZin2 fluorescence; actives lie on both sides; F/F0 rise rate, 10–20 s post-thallium; normalized thallium flux at 10 µM;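 active = thallium flux slope more than 3 SD above or below the plate's solvent-only control mean, mostly below; inconclusive = the two repeat wells disagreed; inactive = no significant shift from solvent-only controls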;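 also: raw slope with 0.1% DMSO as baseline and bumetanide as block control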
# HEK293 Tl flux: acts in parental HEK cells, KCC2 counter-screen; shares compounds with Cl transport mod; HEK293 parental cells, thallium flux FluoZin2, ouabain; baseline-ratio fluorescence slope, 10–20 s after thallium; thallium flux rate (normalised fluorescence) at 10 µM; 3,700 compounds, 46% hits;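 active = thallium flux rate significantly above the same plate's solvent-only control wells, beyond their mean plus 3 SD; inconclusive = the two replicate wells gave conflicting results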
# KCC2 ouabain: confirmation of human KCC2 modulators with ouabain | shares compounds with Cl transport mod | HEK293-KCC2, thallium flux FluoZin2 fluorescence; bidirectional: low = inhibitor, high = activator | raw Tl+ flux slope (below DMSO = inhibition, above = activation) at 10 µM | 3,700 compounds, 48% hits | AID 1717;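 active = thallium flux slope beyond 3 SD from same-plate DMSO control mean in most replicates, usually higher, sometimes lower; inconclusive = repeat tests gave conflicting results; inactive = no significant difference from controls in most replicates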;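 also: slope of initial-normalized fluorescence between seconds 10 and 20 after thallium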
# HEK counter2: counter-screen for KCC2 modulators: effect in parental HEK293 cells. AID 1718. shares compounds with Cl transport mod. thallium flux FluoZin-2 fluorescence slope. thallium flux slope at 10 µM. 3,700 compounds, 33% hits;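 active = thallium flux slope above the same plate's solvent-control mean plus 3 SD in both duplicate wells; inconclusive = duplicate wells that disagreed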;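 also: run without ouabain in cells lacking the KCC2 cotransporter; slope of fluorescence scaled to its starting value between 10 and 20 s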
# An asterisk follows results filed as active; i = inactive; ? = inconclusive; nt = no result given. In the library only some 2.6% were active in any assay of this set; here they are far more common.
SMILES,CHT PAM,Cl transport mod,Rad51 HR inh,CHT block,KCC2 secondary,KCC2 bumet counter,KCC2 sec2,HEK293 Tl flux,KCC2 ouabain,HEK counter2
O=C(NN=C(Cc1ccccc1)Cc1ccccc1)c1ccccc1O,i,22.9*,-5.8,i,?,0.0624*,0.05*,0.0365*,0.049*,0.0314*
CC(C)Oc1ccc(C(CC(=O)O)NC(=O)C(Sc2ccccc2)c2ccccc2)cc1 (stereo not drawn),i,-4.18,-0.4,i,nt,nt,nt,nt,nt,nt
CCC(=O)Nc1ccccc1C(=O)C(=O)Nc1ccccc1,i,1.64,-5.0,i,nt,nt,nt,nt,nt,nt
CCCn1c(N)c(N(CCOC)C(=O)c2ccc(N(C)S(=O)(=O)c3ccc(C)cc3)cc2)c(=O)[nH]c1=O,i,nt,nt,i,nt,nt,nt,nt,nt,nt
Cc1ccsc1/C=C1\SC(N2CC(C)OC(C)C2)=NC1=O (stereo not drawn),i,0.703,nt,i,nt,nt,nt,nt,nt,nt
COc1ccc(-c2nc(CSCC(=O)NC3CCN(Cc4ccccc4)CC3)c(C)o2)cc1OC,i,nt,nt,i,nt,nt,nt,nt,nt,nt
COc1ccc(CCNC(=O)C2CCCN(S(=O)(=O)c3cccc4nonc34)C2)cc1OC (stereo not drawn),i,nt,-5.7,i,0.00578,0.00528,0.0318,0.0084,0.0187,0.0115
c1ccc(CNc2nc(CN3CCOCC3)nc3scc(-c4ccccc4)c23)cc1,i,-1.11,nt,i,nt,nt,nt,nt,nt,nt
O=C(Nc1nnc(-c2cccnc2)o1)c1cccc(Cl)c1,i,14.3*,nt,i,?,0.0271*,0.0335,?,0.0339*,0.0126
COc1ccc(C(=O)NCCc2ccc(C)cc2)cc1OC1CCN(C(C)=O)CC1,i,nt,nt,i,nt,nt,nt,nt,nt,nt
Fc1ccc(CN2CCN(c3ncnc4scc(-c5ccc(F)cc5)c34)CC2)cc1,i,nt,nt,i,nt,nt,nt,nt,nt,nt
O=C(Cc1cccs1)NNC(=S)NCc1ccc(Cl)cc1,i,-1.55,4.2,i,nt,nt,nt,nt,nt,nt
O=C(NCCc1cn2ccccc2n1)c1cc(COc2c(F)cccc2F)on1,i,-4*,1.6,i,?,?,?,0.00794,0.0163*,0.00973
O=C(NNc1nc(-c2ccccc2)cs1)c1cccs1,i,-3.77*,1.3,i,0.0092,0.00719,0.0258*,0.00419,0.0149*,0.0113
CCC(=O)Nc1ccc(NC(=O)c2ccco2)cc1,i,nt,-9.5,i,0.0103,0.00938*,0.0338,0.00905*,0.0227,?
Fc1ccc(CSc2ncnc3sc4c(c23)CCCC4)cc1,i,1.4,0.5,i,nt,nt,nt,nt,nt,nt
C=CCNc1oc(COc2ccc(C)cc2)nc1C#N,i,nt,1.1,i,0.008,0.00531,0.0321,0.00744,?,0.0107
Cn1c(C(=O)N2CCc3ccccc3C2)cc2c(=O)n3ccccc3nc21,i,nt,-6.0,i,0.00509,0.00626*,0.0273,0.00729,0.0153*,0.0108
Cc1ccc(C2=NS(=O)(=O)N(C)C(C(=O)N3CCOCC3)=C2)cc1,i,nt,nt,i,nt,nt,nt,nt,nt,nt
CCOc1ccc(NC(=O)c2cc3c(=O)n(C)c4ccccc4c3n2C)cc1,i,-2.01,-6.8,i,0.00768,0.00673,0.0328,0.00738,?,0.0107
COc1cccc(CNC(=O)CS(=O)(=O)Cc2nc(-c3ccc(C)cc3)oc2C)c1OC,i,nt,nt,i,nt,nt,nt,nt,nt,nt
CC1(C)C2CCC13CS(=O)(=O)N[C@@H]3C2 (stereo partly drawn),i,1.36,7.2,i,nt,nt,nt,nt,nt,nt
O=C(CCN1CCOCC1)Nc1cc(C(=O)Nc2ccc(Cl)cc2)ccc1N1CC2CC(C1)c1cccc(=O)n1C2 (stereo not drawn),i,nt,nt,i,nt,nt,nt,nt,nt,nt
Cc1cccc(NC(=S)NC(=O)c2ccc(Br)o2)c1C,i,71.4*,-8.2,i,0.05*,0.1*,0.0536*,0.14*,0.115*,0.0572*
CC(CSc1nnnn1-c1ccccc1)Cn1c(N2CCN(C)CC2)nc2c1c(=O)[nH]c(=O)n2C (stereo not drawn),i,-0.579,8.7,i,nt,nt,nt,nt,nt,nt
SMILES,CHT PAM,Cl transport mod,Rad51 HR inh,CHT block,KCC2 secondary,KCC2 bumet counter,KCC2 sec2,HEK293 Tl flux,KCC2 ouabain,HEK counter2
O=C(NNc1nc(-c2ccc(F)cc2)cs1)c1ccccc1,i,-4.24*,-11.5,i,0.0101,0.00737,0.0275*,0.00477,0.0168*,0.0113
COc1ccc(-n2cc(-c3ccc(Cl)cc3)[nH]c2=S)cc1,i,5.66*,3.1,i,0.0246*,0.0132*,0.0302,0.00925*,0.0192,0.0115
O=C(CCCc1nc2ccccc2s1)NCc1ccc(F)cc1,i,-3.95*,-22.8,i,0.0139*,0.0183*,0.034,0.0118*,0.0227,0.0124*
Cc1[nH]c(N=Nc2ccccc2)nc1N=Nc1ccccc1,i,76.5*,7.4,i,0.0401*,0.144*,0.0593*,0.0963*,0.0982*,0.027*
Cc1ccc(Cc2c(C)[nH]c(=S)[nH]c2=O)cc1,i,-0.079,5.3,i,nt,nt,nt,nt,nt,nt
CN(C)C(=S)NC(=O)C12CC3CC(C)(CC(C)(C3)C1)C2,i,16.8*,nt,i,?,0.0386*,0.0338,0.0161*,0.0251*,0.0197*
O=S(=O)(CCN1CCOCC1)c1ccc(Oc2ccc(S(=O)(=O)CCN3CCOCC3)cc2)cc1,i,nt,nt,i,nt,nt,nt,nt,nt,nt
S=c1[nH]nc(COc2ccc(Cl)cc2)o1,i,-6.06*,-1.1,i,0.00722,?,0.0217*,0.00806,?,0.011
S=C(NCc1cccnc1)Nc1ccc(Oc2ccccc2)cc1,i,-3.89*,nt,i,0.00648,0.00425,0.0224*,0.00729,?,0.0106
O=C(O)CNc1nc(-c2ccccc2)nc2c1oc1ccccc12,i,nt,3.0,i,0.00656,0.00532,0.0288,0.00775,0.0185,0.0103
COc1ccc(CNC(=O)COC(=O)CN2C(=O)COc3ccccc32)cc1,i,nt,nt,i,nt,nt,nt,nt,nt,nt
Clc1ccc(-c2nnc(N3CCOCC3)o2)cc1,i,-0.00358,-4.1,i,nt,nt,nt,nt,nt,nt
CN(C)c1ccc(/C=N/n2c(-c3cccnc3)n[nH]c2=S)cc1,i,0.825,7.8,i,nt,nt,nt,nt,nt,nt
